The source made the active and inactive calls. The rule behind the calls is not given here.
Key:
[1] = system: A549; test: Cytotoxicity against human A549 cells by MTT assay; format: functional, cell-based
Method in brief: (§1)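 Cytotoxicity was read by MTT assay on human tumour lines: A549 lung, HT-29 colon, MCF-7 breast, SK-OV-3 ovary, and HL-60 and U937 leukaemia. Results are given as IC50 (μM), with values below 100 μM counted as active. A positive control was included.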

[2] = system: HL-60; test: Cytotoxicity against human HL60 cells by MTT assay; format: functional, cell-based; method in brief: as §1
[3] = system: HT-29; test: Cytotoxicity against human HT-29 cells by MTT assay; format: functional, cell-based; method in brief: as §1
[4] = system: MCF7; test: Cytotoxicity against human MCF7 cells by MTT assay; format: functional, cell-based; method in brief: as §1
[5] = system: SK-OV-3; test: Cytotoxicity against human SKOV3 cells by MTT assay; format: functional, cell-based; method in brief: as §1
[6] = system: U-937; test: Cytotoxicity against human U937 cells by MTT assay; format: functional, cell-based; method in brief: as §1
[7] = system: HL-60; test: Cell cycle distribution in human HL60 cells assessed as cell cycle accumulation at sub-G1 phase at 21.3 uM after 6 hrs by flow cytometry; format: functional
Method in brief: (§2)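 HL-60 cells exposed for 6, 12 or 24 h, then washed twice in PBS and fixed in 70% ethanol (30 min, 4°C). After a PBS rinse they were stained in the dark with 50 μg/mL propidium iodide plus 50 μg/mL RNase A (30 min, 37°C). DNA content was read by flow cytometry, and the sub-G1 hypodiploid fraction was taken from the DNA histograms.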

[8] = system: HL-60; test: Cell cycle distribution in human HL60 cells assessed as cell cycle accumulation at sub-G1 phase at 21.3 uM after 12 hrs by flow cytometry; format: functional; method in brief: as §2
[9] = system: HL-60; test: Cell cycle distribution in human HL60 cells assessed as cell cycle accumulation at sub-G1 phase at 21.3 uM after 24 hrs by flow cytometry; format: functional; method in brief: as §2
[10] = system: HL-60; test: Induction of apoptosis in human HL60 cells assessed as increase in number of apoptotic body with condensed and fragmented nuclei at 21.3 uM after 6 to 24 hrs by H33342 staining method; format: functional, cell-based
Method in brief: (§3)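 HL-60 cells at 3×10^5 cells/mL were exposed for 6, 12 and 24 h, washed twice with PBS and stained with 1 mg/mL Hoechst 33342 (30 min, 37°C). Apoptotic bodies, seen as condensed and fragmented nuclei, were scored by fluorescence microscopy at ×400.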

[11] = system: HL-60; test: Cell cycle distribution in human HL60 cells assessed as cell cycle accumulation at sub-G1 phase at 19.9 uM after 6 hrs by flow cytometry; format: functional; method in brief: as §2
[12] = system: HL-60; test: Cell cycle distribution in human HL60 cells assessed as cell cycle accumulation at sub-G1 phase at 19.9 uM after 12 hrs by flow cytometry; format: functional; method in brief: as §2
[13] = system: HL-60; test: Cell cycle distribution in human HL60 cells assessed as cell cycle accumulation at sub-G1 phase at 19.9 uM after 24 hrs by flow cytometry; format: functional; method in brief: as §2
[14] = system: HL-60; test: Induction of apoptosis in human HL60 cells assessed as increase in number of apoptotic body with condensed and fragmented nuclei at 19.9 uM after 6 to 24 hrs by H33342 staining method; format: functional, cell-based; method in brief: as §3
[15] = system: HL-60; test: Cell cycle distribution in human HL60 cells assessed as cell cycle accumulation at sub-G1 phase at 21.5 uM after 6 hrs by flow cytometry; format: functional; method in brief: as §2
[16] = system: HL-60; test: Cell cycle distribution in human HL60 cells assessed as cell cycle accumulation at sub-G1 phase at 21.5 uM after 12 hrs by flow cytometry; format: functional; method in brief: as §2
[17] = system: HL-60; test: Cell cycle distribution in human HL60 cells assessed as cell cycle accumulation at sub-G1 phase at 21.5 uM after 24 hrs by flow cytometry; format: functional; method in brief: as §2
[18] = system: HL-60; test: Induction of apoptosis in human HL60 cells assessed as increase in number of apoptotic body with condensed and fragmented nuclei at 21.5 uM after 6 to 24 hrs by H33342 staining method; format: functional, cell-based; method in brief: as §3

Row | Structure (SMILES) | IC50 [1] [µM] | IC50 [2] [µM] | IC50 [3] [µM] | IC50 [4] [µM] | IC50 [5] [µM] | IC50 [6] [µM] | Activity [7] [%] | Activity [8] [%] | Activity [9] [%] | Activity [10] | Activity [11] [%] | Activity [12] [%] | Activity [13] [%] | Activity [14] | Activity [15] [%] | Activity [16] [%] | Activity [17] [%] | Activity [18]
1 | CC(CCC(C)C1CCC2C3CC4OC45CC(O)CCC5(C)C3CCC12C)C1CC1C (stereo unspecified) | 9.8 | 21.3 | 69.9 | 19.4 | 22.6 | 19.9 | 11.8 | 24.92 | 51.33 | Active |  |  |  |  |  |  |  | 
2 | C[C@H](CC[C@@H](C)[C@H]1CC[C@H]2[C@@H]3CC(=O)C4=CC(=O)CC[C@]4(C)[C@H]3CC[C@]12C)[C@@H]1C[C@H]1C | 8.4 | 19.9 | 48.2 | 17.8 | 16.2 | 22.1 |  |  |  |  | 11.19 | 21.85 | 48.83 | Active |  |  |  | 
3 | C[C@H](CC[C@@H](C)[C@H]1CC[C@H]2[C@@H]3CC=C4C[C@@H](O)CC[C@]4(C)[C@H]3CC[C@]12C)[C@@H]1C[C@H]1C [PETROSTEROL] | 11.5 | 21.5 | 46.5 | 16.4 | 19.8 | 18.7 |  |  |  |  |  |  |  |  | 12.61 | 27.4 | 52.58 | Active
4 | O=C1c2c(O)ccc(O)c2C(=O)c2c(NCCNCCO)ccc(NCCNCCO)c21 [MITOXANTRONE] | 8 | 6.3 | 8.7 | 7.1 | 9.8 | 6.2 |  |  |  |  |  |  |  |  |  |  |  | 
